What was measured:
Type in all cases: functional
A498 [1] = assay: Growth inhibition of human A498 cells assessed as cell growth at 100 nM relative to untreated control; conditions: read-out: Activity
EKVX [2] = assay: Growth inhibition of human EKVX cells assessed as cell growth at 100 nM relative to untreated control; conditions: read-out: Activity
How it was run: (§1)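 Run externally at the National Cancer Institute as a 59-cell-line panel screen, with concentrations up to 100 μM. Growth was scored relative to control, where negative growth or total cell kill was possible. Data are in the Supporting Information.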

UO-31 = assay: Growth inhibition of human UO31 cells assessed as cell growth at 100 nM relative to untreated control; conditions: read-out: Activity
ACHN = assay: Growth inhibition of human ACHN cells assessed as cell growth at 1 uM relative to untreated control; conditions: read-out: Activity
SNB-19 [3] = assay: Growth inhibition of human SNB19 cells assessed as cell growth at 1 nM relative to untreated control; conditions: read-out: Activity
IGROV-1 = assay: Growth inhibition of human IGROV1 cells assessed as cell growth at 1 nM relative to untreated control; conditions: read-out: Activity
NCI-H460 [4] = assay: Growth inhibition of human NCI-H460 cells assessed as cell growth at 1 nM relative to untreated control; conditions: read-out: Activity
UACC-62 = assay: Growth inhibition of human UACC62 cells assessed as cell growth at 10 nM relative to untreated control; conditions: read-out: Activity
SNB-75 [5] = assay: Growth inhibition of human SNB75 cells
EKVX [6] = assay: Growth inhibition of human EKVX cells assessed as cell growth at 1 uM relative to untreated control; conditions: read-out: Activity; how it was run: as §1
HOP-92 [7] = assay: Growth inhibition of human HOP92 cells assessed as cell growth at 10 nM relative to untreated control; conditions: read-out: Activity; how it was run: as §1
HCC 2998 [8] = assay: Growth inhibition of human HCC2998 cells assessed as cell growth at 10 nM relative to untreated control; conditions: read-out: Activity; how it was run: as §1
HT-29 = assay: Growth inhibition of human HT-29 cells assessed as cell growth at 100 nM relative to untreated control; conditions: read-out: Activity
OVCAR-5 [9] = assay: Growth inhibition of human OVCAR5 cells assessed as cell growth at 1 nM relative to untreated control; conditions: read-out: Activity
U-251 = assay: Growth inhibition of human U251 cells assessed as cell growth at 1 uM relative to untreated control; conditions: read-out: Activity
HOP-62 = assay: Growth inhibition of human HOP62 cells; how it was run: as §1
T47D = assay: Growth inhibition of human T47D cells assessed as cell growth at 10 nM relative to untreated control; conditions: read-out: Activity
UACC-257 [10] = assay: Growth inhibition of human UACC257 cells assessed as cell growth at 1 uM relative to untreated control; conditions: read-out: Activity
HL-60(TB) = assay: Growth inhibition of human HL-60(TB) cells; conditions: read-out: LC50 (the source's name)
NCI-H23 = assay: Growth inhibition of human NCI-H23 cells assessed as cell growth at 1 nM relative to untreated control; conditions: read-out: Activity
A549 = assay: Growth inhibition of human A549 cells assessed as cell growth at 1 nM relative to untreated control; conditions: read-out: Activity
MCF7 = assay: Growth inhibition of human MCF7 cells assessed as cell growth at 1 nM relative to untreated control; conditions: read-out: Activity
A498 [11] = assay: Growth inhibition of human A498 cells assessed as cell growth at 1 nM relative to untreated control; conditions: read-out: Activity
MDA-MB-435 = assay: Growth inhibition of human MDA-MB-435 cells assessed as cell growth at 10 uM relative to untreated control; conditions: read-out: Activity
UACC-257 [12] = assay: Growth inhibition of human UACC257 cells assessed as cell growth at 10 nM relative to untreated control; conditions: read-out: Activity
DU-145 [13] = assay: Growth inhibition of human DU145 cells assessed as cell growth at 1 nM relative to untreated control; conditions: read-out: Activity; how it was run: as §1
BT-549 = assay: Growth inhibition of human BT549 cells assessed as cell growth at 100 nM relative to untreated control; conditions: read-out: Activity
UACC-257 [14] = assay: Growth inhibition of human UACC257 cells
786-0 = assay: Growth inhibition of human 786-0 cells assessed as cell growth at 1 nM relative to untreated control; conditions: read-out: Activity
SF-268 = assay: Growth inhibition of human SF268 cells
SNB-19 [15] = assay: Growth inhibition of human SNB19 cells
SR = assay: Growth inhibition of human SR cells assessed as cell growth at 10 nM relative to untreated control; conditions: read-out: Activity
TK-10 = assay: Growth inhibition of human TK10 cells assessed as cell growth at 10 uM relative to untreated control; conditions: read-out: Activity
NCI-H460 [16] = assay: Growth inhibition of human NCI-H460 cells assessed as cell growth at 10 nM relative to untreated control; conditions: read-out: Activity
[17] = Growth inhibition of human […] cells assessed as cell growth at 10 nM relative to untreated control; conditions: read-out: Activity
OVCAR-5 [18] = assay: Growth inhibition of human OVCAR5 cells assessed as cell growth at 10 uM relative to untreated control; conditions: read-out: Activity
NCI-H322M = assay: Growth inhibition of human NCI-H322M cells assessed as cell growth at 1 uM relative to untreated control; conditions: read-out: Activity
OVCAR-4 = assay: Growth inhibition of human OVCAR4 cells assessed as cell growth at 10 uM relative to untreated control; conditions: read-out: Activity
HCC 2998 [19] = assay: Growth inhibition of human HCC2998 cells; conditions: read-out: LC50 (the source's name); how it was run: as §1
SF-295 [20] = assay: Growth inhibition of human SF295 cells assessed as cell growth at 1 nM relative to untreated control; conditions: read-out: Activity
PC-3 = assay: Growth inhibition of human PC3 cells
SW-620 = assay: Growth inhibition of human SW620 cells assessed as cell growth at 10 uM relative to untreated control; conditions: read-out: Activity
SNB-75 [21] = assay: Growth inhibition of human SNB75 cells assessed as cell growth at 10 uM relative to untreated control; conditions: read-out: Activity
DU-145 [22] = assay: Growth inhibition of human DU145 cells; how it was run: as §1
SF-295 [23] = assay: Growth inhibition of human SF295 cells assessed as cell growth at 10 nM relative to untreated control; conditions: read-out: Activity
M14 = assay: Growth inhibition of human M14 cells assessed as cell growth at 10 nM relative to untreated control; conditions: read-out: Activity
HOP-92 [24] = assay: Growth inhibition of human HOP92 cells; how it was run: as §1
SK-MEL-28 = assay: Growth inhibition of human SK-MEL-28 cells
EKVX [25] = assay: Growth inhibition of human EKVX cells assessed as cell growth at 1 nM relative to untreated control; conditions: read-out: Activity; how it was run: as §1
[26] = read-out: LC50 (the source's name)

COc1ccc2c(c1)[nH]c1c(C)c(OS(=O)(=O)c3cccc4c(N(C)C)cccc34)ccc12
growth at 0.1 µM (A498 [1]): 59%
growth at 0.1 µM (EKVX [2]): 91%
growth at 0.1 µM (UO-31): 92%
growth at 1 µM (ACHN): 43%
growth at 0.001 µM (SNB-19 [3]): 97%
growth at 0.001 µM (IGROV-1): 111%
growth at 0.001 µM (NCI-H460 [4]): 102%
growth at 0.01 µM (UACC-62): 83%
GI50 (SNB-75 [5]): 4.48 µM
TGI (SNB-75 [5]): 47.1 µM
CC50 (SNB-75 [5]; [26]): > 100 µM
growth at 1 µM (EKVX [6]): 35%
growth at 0.01 µM (HOP-92 [7]): 96%
growth at 0.01 µM (HCC 2998 [8]): 101%
growth at 0.1 µM (HT-29): 96%
growth at 0.001 µM (OVCAR-5 [9]): 107%
growth at 1 µM (U-251): 25%
GI50 (HOP-62): 17.3 µM
TGI (HOP-62): > 100 µM
CC50 (HOP-62; [26]): > 100 µM
growth at 0.01 µM (T47D): 53%
growth at 1 µM (UACC-257 [10]): 51%
CC50 (HL-60(TB)): > 100 µM
growth at 0.001 µM (NCI-H23): 89%
growth at 0.001 µM (A549): 101%
growth at 0.001 µM (MCF7): 95%
growth at 0.001 µM (A498 [11]): 93%
growth at 10 µM (MDA-MB-435): -1%
growth at 0.01 µM (UACC-257 [12]): 109%
growth at 0.001 µM (DU-145 [13]): 113%
growth at 0.1 µM (BT-549): 93%
GI50 (UACC-257 [14]): 11.5 µM
TGI (UACC-257 [14]): > 100 µM
CC50 (UACC-257 [14]; [26]): > 100 µM
growth at 0.001 µM (786-0): 101%
GI50 (SF-268): 75.1 µM
TGI (SF-268): > 100 µM
CC50 (SF-268; [26]): > 100 µM
GI50 (SNB-19 [15]): 7.88 µM
TGI (SNB-19 [15]): > 100 µM
CC50 (SNB-19 [15]; [26]): > 100 µM
growth at 0.01 µM (SR): 91%
growth at 10 µM (TK-10): 6%
growth at 0.01 µM (NCI-H460 [16]): 101%
growth at 0.01 µM [17]: 58%
growth at 10 µM (OVCAR-5 [18]): 33%
growth at 1 µM (NCI-H322M): 52%
growth at 10 µM (OVCAR-4): 30%
CC50 (HCC 2998 [19]): > 100 µM
growth at 0.001 µM (SF-295 [20]): 94%
GI50 (PC-3): 39.3 µM
TGI (PC-3): > 100 µM
CC50 (PC-3; [26]): > 100 µM
growth at 10 µM (SW-620): 9%
growth at 10 µM (SNB-75 [21]): -12%
GI50 (DU-145 [22]): 3.54 µM
TGI (DU-145 [22]): > 100 µM
CC50 (DU-145 [22]; [26]): > 100 µM
growth at 0.01 µM (SF-295 [23]): 93%
growth at 0.01 µM (M14): 105%
GI50 (HOP-92 [24]): 9.51 µM
TGI (HOP-92 [24]): 94.8 µM
CC50 (HOP-92 [24]; [26]): > 100 µM
GI50 (SK-MEL-28): 50.3 µM
TGI (SK-MEL-28): > 100 µM
CC50 (SK-MEL-28; [26]): > 100 µM
growth at 0.001 µM (EKVX [25]): 99%
